Experimental data published in ChEMBL document CHEMBL1154413, “In vitro activities of different inhibitors of bacterial transcription against Staphylococcus epidermidis biofilm” (Antimicrob Agents Chemother, 2007).
Converted amounts (≈) assume the structure as drawn. The source made the active and inactive calls. No cut-off for these calls is given here.

What was measured:
[1] = Inhibition of Staphylococcus epidermidis RNA polymerase mediated transcription
Method in brief: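 Transcription measured on toluene-permeabilized S. epidermidis cells, endogenous DNA as template; [5-3H]UTP incorporation read out, concentration giving 50% inhibition calculated. Triplicate.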

[2] = tested on: Staphylococcus epidermidis; experiment: Inhibition of Staphylococcus epidermidis biofilm formation assessed as reduction of >2 log 10 bacterial count in biofilm after 24 hrs; type: functional, organism-based
Method in brief: (§1)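 S. epidermidis RP62A biofilms grown 24 h at 37°C from 10^7 CFU/ml in MHB in polystyrene microtiter wells, rinsed, then exposed 24 h at 37°C without shaking to compound in MHB (1× to 16× MIC). Washed, lysed with DMSO, bacterial ATP read by luciferase/luciferin bioluminescence, converted to log10 CFU/well via calibration against plate counts; reduction versus unchallenged biofilm. Triplicate.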

[3] = tested on: Staphylococcus epidermidis; experiment: Ratio of MBC for Staphylococcus epidermidis to MIC for Staphylococcus epidermidis; type: functional
Method in brief: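 MBC obtained by extending the CLSI MIC assay (MHB, 5 × 10^5 CFU/ml, 37°C, 24 h): well portions serially diluted, spotted on MHB agar, incubated 37°C, read at 24 h as lowest concentration giving 0.1% survival. Triplicate.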

[4] = tested on: Staphylococcus epidermidis; experiment: Antimicrobial activity against Staphylococcus epidermidis; type: functional
Method in brief: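 S. epidermidis RP62A; broth microdilution per CLSI in Mueller-Hinton broth, inoculum 5 × 10^5 CFU/ml, 37°C for 24 h before reading. Triplicate.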

[5] = tested on: Staphylococcus epidermidis; experiment: Inhibition of Staphylococcus epidermidis biofilm formation assessed as log 10 reduction of bacterial count in biofilm at 4 times MIC per well after 24 hrs; type: functional; method in brief: as §1
[6] = tested on: Staphylococcus epidermidis; experiment: Inhibition of Staphylococcus epidermidis biofilm formation assessed as log 10 reduction of bacterial count in biofilm at 0.025 ug/ml per well after 24 hrs; type: functional; method in brief: as §1

| Structure (SMILES) | IC50 [1] | MIC [4] | Activity [2] | Ratio [3] | MBC [4] | Activity [5] | Activity [6] |
| --- | --- | --- | --- | --- | --- | --- | --- |
| C=CCN1C(=O)/C(=C/c2ccc(-c3cccc(C(=O)O)c3)o2)SC1=S | 2.5 µg/mL (≈ 6.73 µM) | 12.5 µg/mL (≈ 33.7 µM) | inactive | 2 | 25 µg/mL (≈ 67.3 µM) | 1.8 | – |
| O/N=C(\Nc1cccc(Cl)c1)c1ccc(Cl)c(C(F)(F)F)c1 | 2.3 µg/mL (≈ 6.59 µM) | 25 µg/mL (≈ 71.6 µM) | – | 1 | 25 µg/mL (≈ 71.6 µM) | 3 | – |
| CNC(=O)[C@@H](C)[C@H]1C(=O)/C(=C(O)/C=C/C(C)=C/[C@@H](C)[C@H]2O[C@@]3(C)O[C@H](C=C[C@@]34CO4)[C@@H]2C)C(=O)N1[C@@H]1CC[C@H](O)[C@H](C)O1 [STREPTOLYDIGIN] | 2.3 µg/mL (≈ 3.83 µM) | 50 µg/mL (≈ 83.2 µM) | inactive | 2 | 100 µg/mL (≈ 166 µM) | – | – |
| CC(=O)Nc1c2sscc-2n(C)c1=O [THIOLUTIN] | > 100 µg/mL | 6.25 µg/mL (≈ 27.4 µM) | inactive | 2 | 12.5 µg/mL (≈ 54.8 µM) | – | – |

Further lines, with some results ahead:

| IC50 [1] | MIC [4] | Structure (SMILES) | Activity [2] | Ratio [3] | MBC [4] | Activity [5] | Activity [6] |
| --- | --- | --- | --- | --- | --- | --- | --- |
| 4.2 µg/mL (≈ 15 µM) | 100 µg/mL (≈ 357 µM) | O/N=C(\Nc1ccccc1)c1cccc(C(F)(F)F)c1 | – | 1 | 100 µg/mL (≈ 357 µM) | 3 | – |
| 0.5 µg/mL (≈ 1.34 µM) | 6.25 µg/mL (≈ 16.8 µM) | CCOC(=O)c1c(NC(=O)Nc2ccccc2)sc2c1CCCCCC2 | inactive | >18 | > 100 µg/mL | – | – |
| > 100 µg/mL | 12.5 µg/mL (≈ 58.3 µM) | CC(=O)Nc1c2sscc-2[nH]c1=O [HOLOMYCIN] | inactive | 4 | 50 µg/mL (≈ 233 µM) | – | – |
| 0.04 µg/mL (≈ 0.0486 µM) | 0.006 µg/mL (≈ 0.00729 µM) | CO[C@H]1/C=C/O[C@@]2(C)Oc3c(C)c(O)c4c(O)c(c(/C=N/N5CCN(C)CC5)c(O)c4c3C2=O)NC(=O)/C(C)=C\C=C\[C@H](C)[C@H](O)[C@@H](C)[C@@H](O)[C@@H](C)[C@H](OC(C)=O)[C@@H]1C [RIFAMPIN] | inactive | 1 | 0.006 µg/mL (≈ 0.00729 µM) | – | – |
| 0.08 µg/mL (≈ 0.0912 µM) | 0.012 µg/mL (≈ 0.0137 µM) | CO[C@H]1/C=C/O[C@@]2(C)Oc3c(C)c(O)c4c(O)c(c(/C=N/N5CCN(C6CCCC6)CC5)c(O)c4c3C2=O)NC(=O)/C(C)=C\C=C\[C@H](C)[C@H](O)[C@@H](C)[C@@H](O)[C@@H](C)[C@H](OC(C)=O)[C@@H]1C [RIFAPENTINE] | inactive | 2 | 0.025 µg/mL (≈ 0.0285 µM) | – | 1.5 |
| 0.07 µg/mL (≈ 0.0891 µM) | 0.012 µg/mL (≈ 0.0153 µM) | CO[C@H]1/C=C/O[C@@]2(C)Oc3c(C)c(O)c4c(O)c(c5c(nc6cc(C)ccn65)c4c3C2=O)NC(=O)/C(C)=C\C=C\[C@H](C)[C@H](O)[C@@H](C)[C@@H](O)[C@@H](C)[C@H](OC(C)=O)[C@@H]1C [RIFAXIMIN] | inactive | 2 | 0.025 µg/mL (≈ 0.0318 µM) | – | 1.5 |
